From PubChem
OXTR ag – activates the human oxytocin receptor; CHO-OTR cells, Fluo-8 calcium fluorescence; normalized: DMSO 0%, oxytocin 100%; activation, % at 3 µM; 320,000 tested, 0.32% active; AID 2435;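 active = activation above the mean of all tested compounds plus 3 SD, cutoff set per screening run, cut at about 20% in these data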;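 also: peak over basal fluorescence ratio from a 100 s FLIPR kinetic read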
Target sequence (P30559 whole entry, looked up): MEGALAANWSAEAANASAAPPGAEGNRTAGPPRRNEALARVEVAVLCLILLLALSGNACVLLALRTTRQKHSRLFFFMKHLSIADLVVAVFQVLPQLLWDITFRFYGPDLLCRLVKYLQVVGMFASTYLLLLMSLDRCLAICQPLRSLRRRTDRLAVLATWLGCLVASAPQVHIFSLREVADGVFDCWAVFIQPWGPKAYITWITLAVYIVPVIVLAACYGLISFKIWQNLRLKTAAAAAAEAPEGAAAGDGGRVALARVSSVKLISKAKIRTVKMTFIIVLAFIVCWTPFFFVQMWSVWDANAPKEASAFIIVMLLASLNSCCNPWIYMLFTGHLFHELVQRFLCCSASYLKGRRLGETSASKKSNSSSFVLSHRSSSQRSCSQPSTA
TAAR1 antag – antagonists of human TAAR1; Q96RJ0; CHO RD-HGA16 TAAR1, Fluo-8 calcium fluorescence, antagonist; inhibition, % at 3 µM; 360,000 tested, 1.5% active; AID 624466;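 active = inhibition above a per-plate cutoff, the mean inhibition of test compounds on that plate plus 3 SD, cut at about 49% in these data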;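 also: 0% = DMSO plus EC80 beta-PEA response and 100% = DMSO alone without agonist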
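System: RD-HGA16 CHO cells with stable hTAAR1 and Gα16 | Probe or stimulus: EC80 β-phenethylamine stimulus | Dosing: 3 µM, single point | Times: Dye loading 75 min at 37 °C, then 30 min room temperature | Measured by: Fluo-8 calcium-sensitive fluorescence | Read-out basis: % inhibition of agonist calcium response | Replicates: n of 1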
V1R ag counter – activates human V1a receptor in oxytocin agonist counter-screen. P37288. CHO-V1R cells, Fluo-8 calcium fluorescence, agonist mode; 0% DMSO, 100% 3 nM vasopressin. activation, % at 3 µM. 320,000 tested, 0.25% active. AID 2797;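 active = activation above the mean activation of all tested compounds plus 3 SD, per screening run, cut at about 20% in these data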;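 also: signal is peak over basal fluorescence ratio across a 100 second FLIPR read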
Target sequence (P37288 whole entry, looked up): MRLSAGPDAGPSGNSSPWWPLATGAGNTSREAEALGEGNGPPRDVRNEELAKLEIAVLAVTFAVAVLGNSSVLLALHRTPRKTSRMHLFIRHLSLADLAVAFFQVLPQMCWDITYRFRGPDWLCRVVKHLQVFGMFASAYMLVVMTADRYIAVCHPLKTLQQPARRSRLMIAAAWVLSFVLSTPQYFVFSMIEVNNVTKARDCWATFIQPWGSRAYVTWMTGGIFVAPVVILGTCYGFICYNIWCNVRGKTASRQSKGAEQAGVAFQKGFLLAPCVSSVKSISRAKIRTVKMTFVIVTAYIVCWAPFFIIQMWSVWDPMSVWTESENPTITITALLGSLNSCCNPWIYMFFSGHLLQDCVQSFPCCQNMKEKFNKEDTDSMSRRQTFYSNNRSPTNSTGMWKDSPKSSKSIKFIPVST
OXTR potentiator – potentiates the human oxytocin receptor response; activation, % at 3 µM; P30559; 320,000 tested, 0.061% active; AID 2445; CHO-OTR cells, Fluo-8 calcium fluorescence, potentiator mode; 0% = oxytocin EC15, 100% = EC100;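 active = activation above that plate's cutoff, the mean activation of tested compounds plus 3 SD, cut at about 6.6% in these data, passing the limit was not always enough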;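 also: 100% uses oxytocin at 75 nM as the full agonist control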
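System: human OTR in CHO cells / Also added: sub-maximal oxytocin, roughly EC15 / Control set: EC15 oxytocin low, 75 nM oxytocin high / Schedule: 6 min compound pre-incubation at room temperature, 100 s kinetic read / Compound: single-point 3.0 µM / Replication: singlicate / Technique: Fluo-8 calcium dye fluorescence / Read-out basis: % activation of max/min ratio relative to oxytocin controls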
TAAR1 agonist – human TAAR1 agonism; Q96RJ0; CHO RD-HGA16 TAAR1, Fluo-8 calcium fluorescence; vehicle wells 0%, saturating PEA agonist 100%; activation, % at 3 µM; 360,000 tested, 0.99% active; AID 624467;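 active = activation above the mean activation of all test compounds in the run plus 3 SD, cut at about 38% in these data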
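Benchmarks: low control DMSO, high control PEA (EC100); System: CHO RD-HGA16 cells carrying human TAAR1 plus Gα16; Detection: Fluo-8 fluorescence, 5 s baseline then 140 s kinetic read; Schedule: 17-24 h plating, Fluo-8 75 min 37 °C, 30 min RT; Read-out basis: % activation from peak over basal fluorescence ratio, DMSO-to-PEA scaled.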
TAAR1 ag conf – confirmation of human TAAR1 agonists. activation, % at 3 µM. CHO RD-HGA16 TAAR1, Fluo-8 calcium fluorescence; scaled: DMSO 0%, maximal phenethylamine 100%. 2,400 tested, 82% active. shares compounds with TAAR1 agonist;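 active = activation above a cutoff set at the run's mean compound activation plus 3 SD, cut at about 39% in these data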
Ga16 nonsel ag – nonselective agonist in parental cells, TAAR1 agonist counter-screen | 2,400 tested, 50% active | shares compounds with TAAR1 agonist | activation, % at 3 µM | CHO-Ga16 parental, Fluo-8 calcium fluorescence; normalized to maximal ATP response, DMSO zero;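 active = activation above the run cutoff, the mean activation over all tested wells plus 3 SD, cut at about 12% in these data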;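 also: 0% = DMSO wells and 100% = maximal ATP response on the peak over basal ratio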
TAAR1 desensitize – human TAAR1 agonist that also desensitizes the receptor; shares compounds with TAAR1 agonist; CHO RD-HGA16 hTAAR1, Fluo-8 calcium, beta-PEA response inhibition; inhibition, % at 3 µM; 2,400 tested, 46% active;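 active = inhibition above the run cutoff, the mean inhibition of all test compounds plus 3 SD, cut at about 49% in these data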;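 also: beta-PEA stimulus applied at its EC80; loss of beta-PEA calcium signal after compound pretreatment read as receptor desensitization; 0% = DMSO with beta-PEA at EC80 and 100% = DMSO alone without agonist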
Ga16 antag count – counter-screen for TAAR1 agonists: nonselective Ga16 antagonists; shares compounds with TAAR1 agonist; inhibition, % at 3 µM; CHO-Ga16 ATP-induced calcium, Fluo-8 fluorescence; 2,400 tested, 39% active;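 active = inhibition above the plate's mean compound inhibition plus 3 SD, computed per plate, cut at about 22% in these data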;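 also: 0% = EC80 ATP with DMSO and 100% = DMSO wells without ATP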
The depositor's hits bear a star; x = no result shown; ! = repeats disagree. A selection: hits, their analogues and other compounds. The true share with any hit is near 2.3%.

SMILES	OXTR ag	TAAR1 antag	V1R ag counter	OXTR potentiator	TAAR1 agonist	TAAR1 ag conf	Ga16 nonsel ag	TAAR1 desensitize	Ga16 antag count
Cc1ccc(S(=O)(=O)N2CCC[C@H]2C(=O)NC2=NCCS2)cc1	x	-5.9	x	x	2.2	x	x	x	x
Cc1ccccc1OCCC(=O)Nc1cc(S(=O)(=O)N2CCCCC2)ccc1N1CCN(C)CC1	x	49.3*	x	x	89.6*	105.4*	73.4*	78.4*	58.8*
COc1cccc(C(=O)/C=C/Nc2ccc(S(=O)(=O)Nc3ccc(C(C)=O)cc3)cc2)c1	0.8	16.2	1.0	-1.2	9.0	x	x	x	x
Cc1ccc(SCc2nc(-c3ccncc3)no2)cc1	4.9	-4.4	3.5	-13.6	52.2*	9.0	3.5	5.9	7.2
CC(C)[C@H](NC(=O)c1ccc(Cl)cc1Cl)C(=O)N1CCC[C@H]1C(=O)NCCc1ccccc1Cl	x	76.4*	x	x	50.4*	73.2*	5.1	92.3*	5.2
CC(=O)c1cccc(NC(=O)N2CCc3ccccc3C2)c1	1.1	19.5	1.8	-1.1	56.5*	62.0*	4.6	24.3	17.6
CCCCN1CC(COCc2ccccc2)Oc2cccc(Sc3ccc(OC)c(OC)c3)c2S1(=O)=O (configuration not stated)	x	-18.5	x	x	2.1	x	x	x	x
Cc1cc(N/N=C/c2ccccc2O)nc(N2CCOCC2)n1	-1.7	42.0	-1.4	-11.2	42.7*	66.1*	2.2	81.5*	17.4
COc1ccc(C(=O)NC(=S)NNC(=O)[C@H]2C[C@@H]2c2ccccc2)cc1OC	3.0	49.4*	3.2	-12.3	120.6*	90.3*	70.4*	70.1*	43.3*
Cc1ccc(Oc2ccc(Oc3ccc(C)cc3)nn2)cc1	-2.5	68.5*	-2.3	5.4	66.2*	4.8	17.4*	11.9	17.5
CC1CCN(C(=O)c2ccc(NS(=O)(=O)c3ccccc3)cc2)CC1	3.6	11.2	2.3	-6.8	7.2	x	x	x	x
COc1cc(OC)cc(C(=O)NC(=S)NNC(=O)[C@H]2C[C@@H]2c2ccccc2)c1	23.3*	107.1*	2.2	-15.7	173.7*	113.0*	101.7*	89.3*	65.0*
CCc1nc2ccccc2c(C(=O)OCC(=O)C(C)(C)C)c1C	-3.0	7.4	-0.7	-2.2	5.0	x	x	x	x
CC(C)(C)C(=O)Nc1ccccc1C(=O)Nc1cccnc1	0.5	-18.3	-0.8	4.3	-0.7	x	x	x	x
COC(=O)c1cc2c(c3c4cc(F)ccc4n(S(=O)(=O)c4ccc(C)cc4)c13)C(=O)N(Cc1ccc(C(F)(F)F)cc1)C2	x	-27.9	x	x	-0.3	x	x	x	x
C=CC[C@@H](CC(=O)N[C@@H](CO)Cc1ccccc1)C(=O)N[C@H](COC(=O)[C@@H](CC=C)CC(=O)OC(C)(C)C)Cc1c[nH]c2ccccc12	-0.5	38.9	-0.3	-9.1	3.6	x	x	x	x
CCC(=O)N(Cc1ccco1)c1nc(-c2ccc(OC)cc2)cs1	-0.7	22.0	-0.5	-11.4	1.2	x	x	x	x
Cc1ccccc1-c1nc(CS(=O)(=O)CC(=O)NCCc2ccccc2)c(C)o1	3.9	23.7	3.7	-12.1	71.8*	75.5*	4.3	62.6*	15.9
Cc1ccc(-n2nc3c(=O)n(CCCC(=O)NCCc4ccccc4)nc(C)c3c2C)cc1	-1.5	-23.0	-1.3	-9.4	41.0*	36.2	5.0	-0.6	8.0
C/C=C(\C)C(=O)OC1c2c(ccc3ccc(=O)oc23)OC(C)(C)C1OC(C)=O (configuration not stated)	1.2	62.2*	0.9	-16.1	50.8*	45.5*	29.1*	79.1*	53.7*
N#C/C(=C/c1ccc(N2CCCCC2)o1)C(=O)Nc1ccc2ccccc2c1	x	107.1*	x	x	268.2*	199.2*	223.2*	93.4*	94.7*
O=C(Nc1cccs1)Nc1ccc(Br)cc1F	9.4	38.6	8.2	-14.2	10.5	x	x	x	x
Cn1c(C(=O)OCC(=O)NCCc2ccccc2)cc2sccc21	3.0	47.6	0.6	-7.2	98.2*	10.4	0.8	3.7	1.4
Cc1cc(NS(=O)(=O)c2c(C)[nH]c(=O)[nH]c2=O)ccc1Br	x	37.5	x	x	73.3*	-0.5	3.9	5.5	7.0
Cc1ccc(NC(=O)COC(=O)c2ccc3c(c2)C(=O)N(CCc2ccccc2)C3=O)c(C)c1	0.1	13.7	0.4	-5.2	76.8*	63.7*	3.7	18.2	-2.3
SMILES	OXTR ag	TAAR1 antag	V1R ag counter	OXTR potentiator	TAAR1 agonist	TAAR1 ag conf	Ga16 nonsel ag	TAAR1 desensitize	Ga16 antag count
CCCS(=O)(=O)NC(=O)C1(C)CCCN(C(=O)c2c(C)noc2C)C1 (configuration not stated)	x	-15.3	x	x	7.8	x	x	x	x
O=C(CN1C(=O)C2C3C=CC(C3)C2C1=O)NCCC1=CCCCC1 (configuration not stated)	0.5	-14.1	0.1	-8.3	1.3	x	x	x	x
O=C(CCc1nc(-c2ccccc2Cl)no1)NCCc1ccccc1	0.1	-8.7	1.7	-9.8	58.1*	67.8*	2.5	43.2	10.7
COc1ccc(C=NCC2COc3ccccc3O2)cc1OC (configuration not stated)	-0.3	13.8	1.0	-0.9	66.6*	77.2*	1.3	76.5*	5.6
CN(CCNC(=O)c1ccc(N2CCCC2=O)cc1)CCc1ccccc1	0.7	27.1	1.1	-3.6	52.9*	62.1*	0.3	27.7	3.2
O=S1(=O)c2ccc(Br)cc2OC2CCCC[C@@H]2N1Cc1ccccc1 (some centres not stated)	x	10.0	x	x	0.2	x	x	x	x
Cc1ccc(NC(=S)NC(=O)Cc2ccccc2)c(O)c1	x	47.4	x	x	65.8*	72.6*	27.0*	42.6	24.0*
COc1cc(CCC(C)=O)ccc1OC(=O)c1c(-c2c(F)cccc2Cl)noc1C	x	31.9	x	x	0.8	x	x	x	x
COc1cc(/C=C(\C#N)C(=O)NCCc2ccccc2)cc(OC)c1O	8.2	9.3	10.5	-18.8	30.2	x	x	x	x
Cc1cc(Br)cn2c(Cc3cccc(Cl)c3)c(C3CCCCC3)nc12	x	-11.3	x	x	-1.0	x	x	x	x
Cc1ccc(Nc2cc(C)nc(N3CCOCC3)n2)cc1	-2.4	-5.6	-1.4	-4.7	41.5*	35.4	0.5	19.5	6.5
COc1cc(-c2c(C#N)c(N)nc3c2c(C)nn3-c2ccc(C)c(C)c2)cc(OC)c1OC	-0.4	3.5	-0.3	-5.2	1.5	x	x	x	x
CCOC(=O)C1CSCCS(=O)(=O)N1Cc1ccccc1C (configuration not stated)	x	-7.9	x	x	0.9	x	x	x	x
Cc1ccc(NS(=O)(=O)c2ccc(C(=O)NCC(c3ccco3)N(C)C)cc2)cc1 (configuration not stated)	26.9*	53.8*	25.6*	-15.7	105.2*	107.6*	48.6*	64.6*	33.4*
